Data as given in ChEMBL document CHEMBL1127523, “Design and synthesis of side-chain conformationally restricted phenylalanines and their use for structure-activity studies on tachykinin NK-1 receptor” (J Med Chem, 1994).

Tests used:
[1] = target: Substance-P receptor (Rattus norvegicus, UniProt P14600); assay: Concentration required to inhibit the specific binding of [125I]BH-SP to Neurokinin-1 (NK-1) receptor in rat brain synaptosomes; assay type: subcellular
[2] = target: T1, Substance-K receptor (Rattus norvegicus, UniProt P16610); assay: Concentration required to inhibit the specific binding of [3H]NKA to Neurokinin-2 (NK-2) receptor in rat duodenum membranes
T1 sequence (P16610 whole entry): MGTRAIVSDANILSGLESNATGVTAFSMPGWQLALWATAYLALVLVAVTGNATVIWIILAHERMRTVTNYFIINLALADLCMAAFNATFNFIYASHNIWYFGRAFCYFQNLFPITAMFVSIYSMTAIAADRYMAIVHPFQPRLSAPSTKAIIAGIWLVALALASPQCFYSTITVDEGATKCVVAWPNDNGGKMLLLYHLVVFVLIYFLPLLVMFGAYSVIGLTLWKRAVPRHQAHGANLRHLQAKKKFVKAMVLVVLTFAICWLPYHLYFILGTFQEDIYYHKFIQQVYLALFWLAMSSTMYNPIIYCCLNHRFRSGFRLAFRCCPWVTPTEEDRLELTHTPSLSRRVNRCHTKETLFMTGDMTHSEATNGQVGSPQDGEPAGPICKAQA

[3] = target: T2, Neuromedin-K receptor (Rattus norvegicus, UniProt P16177); assay: Concentration required to inhibit the specific binding of [125I]BH-ELE to Neurokinin-3 (NK-3) receptor in rat brain synaptosomes; assay type: subcellular
T2 sequence (P16177 whole entry): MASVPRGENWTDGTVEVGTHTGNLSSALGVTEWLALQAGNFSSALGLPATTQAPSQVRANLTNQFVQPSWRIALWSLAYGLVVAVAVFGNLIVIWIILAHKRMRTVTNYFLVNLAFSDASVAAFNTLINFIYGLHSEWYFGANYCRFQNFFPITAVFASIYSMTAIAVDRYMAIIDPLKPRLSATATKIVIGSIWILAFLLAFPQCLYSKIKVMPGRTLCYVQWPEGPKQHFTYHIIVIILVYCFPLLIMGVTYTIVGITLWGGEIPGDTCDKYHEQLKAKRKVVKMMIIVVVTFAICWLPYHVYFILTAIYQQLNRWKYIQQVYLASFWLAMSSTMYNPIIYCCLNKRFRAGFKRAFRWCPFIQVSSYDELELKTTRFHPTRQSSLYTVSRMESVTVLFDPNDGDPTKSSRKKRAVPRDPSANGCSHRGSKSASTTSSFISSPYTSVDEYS
Procedure, shortened: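 Rat brain synaptosomes in Krebs-Ringer phosphate buffer with BSA, bacitracin and glucose. Incubated 15 min at 20 °C with 40 pM [125I]BHELE and increasing peptide concentrations, gamma counted. Triplicates, two to eight independent experiments; nonspecific binding defined with eledoisin 10⁻⁶ M. IC50 estimated from Hill plots of titration curves.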

Chain of Substance-P receptor (P14600 whole entry): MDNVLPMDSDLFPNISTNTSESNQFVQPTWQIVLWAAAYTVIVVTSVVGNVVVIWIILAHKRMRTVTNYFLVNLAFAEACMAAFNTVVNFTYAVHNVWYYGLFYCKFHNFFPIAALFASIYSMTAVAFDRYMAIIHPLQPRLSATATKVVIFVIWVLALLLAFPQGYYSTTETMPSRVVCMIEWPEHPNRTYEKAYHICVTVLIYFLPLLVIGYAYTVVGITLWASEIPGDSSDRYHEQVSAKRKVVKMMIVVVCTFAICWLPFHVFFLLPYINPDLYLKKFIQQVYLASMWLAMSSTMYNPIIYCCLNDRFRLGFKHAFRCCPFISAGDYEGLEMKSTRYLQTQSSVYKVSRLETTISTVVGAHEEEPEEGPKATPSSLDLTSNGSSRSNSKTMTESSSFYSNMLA

SMILES	IC50 [1] [nM]	IC50 [2] [nM]	IC50 [3] [nM]
CSCC[C@H](NC(=O)[C@H](CC(C)C)NC(=O)CNC(=O)[C@@H]1Cc2ccccc2CN1C(=O)[C@H](Cc1ccccc1)NC(=O)[C@H](CCC(N)=O)NC(=O)[C@H](CCC(N)=O)NC(=O)[C@@H]1CCCN1C(=O)[C@H](CCCCN)NC(=O)[C@@H]1CCCN1C(=O)[C@@H](N)CCCN=C(N)N)C(N)=O	1200	18000	20000
CSCC[C@H](NC(=O)[C@H](CC(C)C)NC(=O)CNC(=O)[C@H](Cc1ccccc1)NC(=O)[C@H](Cc1ccccc1)NC(=O)[C@H](CCC(N)=O)NC(=O)[C@H](CCC(N)=O)NC(=O)[C@@H]1CCCN1C(=O)[C@H](CCCCN)NC(=O)[C@@H]1CCCN1C(=O)[C@@H](N)CCCN=C(N)N)C(N)=O [SUBSTANCE P]			130
CSCC[C@H](NC(=O)[C@H](CC(C)C)NC(=O)CNC(=O)[C@@H](NC(=O)[C@H](Cc1ccccc1)NC(=O)[C@H](CCC(N)=O)NC(=O)[C@H](CCC(N)=O)NC(=O)[C@@H]1CCCN1C(=O)[C@H](CCCCN)NC(=O)[C@@H]1CCCN1C(=O)[C@@H](N)CCCNC(=N)N)C1c2ccccc2-c2ccccc21)C(N)=O	2.5	41	91
CSCC[C@H](NC(=O)[C@H](CC(C)C)NC(=O)CNC(=O)[C@H](Cc1ccccc1)NC(=O)[C@H](CCSC)NC(=O)[C@H](CCC(N)=O)NC(=O)[C@H](CCC(N)=O)NC(=O)[C@@H]1CCCN1C(=O)[C@H](CCCCN)NC(=O)[C@@H]1CCCN1C(=O)[C@@H](N)CCCNC(=N)N)C(N)=O	2700		7400
CSCC[C@H](NC(=O)[C@H](CC(C)C)NC(=O)CNC(=O)[C@@H](NC(=O)[C@H](Cc1ccccc1)NC(=O)[C@H](CCC(N)=O)NC(=O)[C@H](CCC(N)=O)NC(=O)[C@@H]1CCCN1C(=O)[C@H](CCCCN)NC(=O)[C@@H]1CCCN1C(=O)[C@@H](N)CCCNC(=N)N)[C@H]1CCc2cc3ccccc3cc21)C(N)=O	0.6	29	110
CSCC[C@H](NC(=O)[C@H](CC(C)C)NC(=O)CNC(=O)[C@H](Cc1ccccc1)NC(=O)[C@@H]1Cc2ccccc2CN1C(=O)[C@H](CCC(N)=O)NC(=O)[C@H](CCC(N)=O)NC(=O)[C@@H]1CCCN1C(=O)[C@H](CCCCN)NC(=O)[C@@H]1CCCN1C(=O)[C@@H](N)CCCN=C(N)N)C(N)=O	2400	520	1900
CSCC[C@H](NC(=O)[C@H](CC(C)C)NC(=O)CNC(=O)[C@@H](NC(=O)[C@H](Cc1ccccc1)NC(=O)[C@H](CCC(N)=O)NC(=O)[C@H](CCC(N)=O)NC(=O)[C@@H]1CCCN1C(=O)[C@H](CCCCN)NC(=O)[C@@H]1CCCN1C(=O)[C@@H](N)CCCNC(=N)N)C(C)(C)SC)C(N)=O	2.4	68	170
CSCC[C@H](NC(=O)[C@H](CC(C)C)NC(=O)CNC(=O)[C@H](Cc1ccccc1)NC(=O)[C@@H](NC(=O)[C@H](CCC(N)=O)NC(=O)[C@H](CCC(N)=O)NC(=O)[C@@H]1CCCN1C(=O)[C@H](CCCCN)NC(=O)[C@@H]1CCCN1C(=O)[C@@H](N)CCCNC(=N)N)C(c1ccccc1)c1ccccc1)C(N)=O	1300	3600	17000
CSCC[C@H](NC(=O)[C@H](CC(C)C)NC(=O)CNC(=O)[C@H](CCSC)NC(=O)[C@H](Cc1ccccc1)NC(=O)[C@H](CCC(N)=O)NC(=O)[C@H](CCC(N)=O)NC(=O)[C@@H]1CCCN1C(=O)[C@H](CCCCN)NC(=O)[C@@H]1CCCN1C(=O)[C@@H](N)CCCNC(=N)N)C(N)=O	18		1200
CSCC[C@H](NC(=O)[C@H](CC(C)C)NC(=O)CNC(=O)[C@@H](NC(=O)[C@H](Cc1ccccc1)NC(=O)[C@H](CCC(N)=O)NC(=O)[C@H](CCC(N)=O)NC(=O)[C@@H]1CCCN1C(=O)[C@H](CCCCN)NC(=O)[C@@H]1CCCN1C(=O)[C@@H](N)CCCNC(=N)N)C(c1ccccc1)c1ccccc1)C(N)=O	500	670	2200
